Screening results: PubChem BioAssay, Johns Hopkins Ion Channel Center
KCNK9 block: inhibitors of human KCNK9 two-pore domain potassium channel. Q9NPC2. HEK293 KCNK9, FluxOR thallium flux fluorescence; stronger effect = lower value. B-score at 10 µM. 1.2% of 310,000 active;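 active = ratio B-score over 3 SD below the library mean, with starting fluorescence within 5 SD of its mean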;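 note: negative B-score means less thallium flux so channel inhibition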
hERG protect: compounds protecting human hERG from proarrhythmic drug block; Q12809; activation (rescue from dofetilide block), less the hit threshold, % at 10 µM; CHO-hERG, FluxOR thallium flux, dofetilide IC70 present; AID 1511; 0.51% of 310,000 active;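 active = activation above the mean of controls blocked by dofetilide plus 5 SD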;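 note: thallium influx through hERG after potassium depolarization seen as dye fluorescence rise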
Target sequence (Q12809 whole entry, looked up): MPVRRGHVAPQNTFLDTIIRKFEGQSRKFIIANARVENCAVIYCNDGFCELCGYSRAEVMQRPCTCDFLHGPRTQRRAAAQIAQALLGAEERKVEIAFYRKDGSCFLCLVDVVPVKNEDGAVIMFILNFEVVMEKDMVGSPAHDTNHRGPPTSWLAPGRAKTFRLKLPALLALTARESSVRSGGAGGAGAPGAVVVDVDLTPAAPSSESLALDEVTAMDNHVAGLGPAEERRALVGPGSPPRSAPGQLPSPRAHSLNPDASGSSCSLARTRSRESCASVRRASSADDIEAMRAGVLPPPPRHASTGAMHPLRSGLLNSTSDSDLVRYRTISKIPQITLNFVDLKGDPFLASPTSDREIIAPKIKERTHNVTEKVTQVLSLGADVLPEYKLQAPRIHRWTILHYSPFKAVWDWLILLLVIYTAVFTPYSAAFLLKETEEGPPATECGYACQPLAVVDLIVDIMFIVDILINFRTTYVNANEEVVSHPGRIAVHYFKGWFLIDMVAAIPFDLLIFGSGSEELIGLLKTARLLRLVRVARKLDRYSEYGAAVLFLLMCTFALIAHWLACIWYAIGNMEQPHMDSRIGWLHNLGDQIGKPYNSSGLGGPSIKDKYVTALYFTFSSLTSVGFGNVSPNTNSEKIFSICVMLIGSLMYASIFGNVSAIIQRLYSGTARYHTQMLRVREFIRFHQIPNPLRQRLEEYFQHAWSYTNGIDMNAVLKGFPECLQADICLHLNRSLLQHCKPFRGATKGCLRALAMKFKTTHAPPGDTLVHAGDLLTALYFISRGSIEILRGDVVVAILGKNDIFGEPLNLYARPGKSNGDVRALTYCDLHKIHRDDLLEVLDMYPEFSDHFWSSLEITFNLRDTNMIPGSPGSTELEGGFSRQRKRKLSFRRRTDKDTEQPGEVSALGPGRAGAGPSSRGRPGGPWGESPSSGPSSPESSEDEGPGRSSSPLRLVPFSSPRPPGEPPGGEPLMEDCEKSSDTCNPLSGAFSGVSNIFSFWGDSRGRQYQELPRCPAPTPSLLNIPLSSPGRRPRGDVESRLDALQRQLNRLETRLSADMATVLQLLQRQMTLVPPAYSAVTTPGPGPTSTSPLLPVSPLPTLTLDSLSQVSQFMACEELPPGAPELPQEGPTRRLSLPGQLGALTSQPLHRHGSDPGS
KCNK3 inh: human KCNK3 channel inhibition, primary screen; O14649; CHO-KCNK3 thallium flux, FluxOR fluorescence; stronger effect = lower value; B-score at 10 µM; 0.84% of 340,000 active; AID 602410;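 active = B-score under library mean minus 4 SD, starting fluorescence ratio at most library mean plus 5 SD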;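 note: more negative B-score means stronger inhibition of thallium flux through KCNK3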
Kir21 inh: blocks the mouse Kir2.1 inward-rectifier potassium channel. P35561. B-score at 10 µM. HEK293-Kir2.1, FluxOR thallium flux fluorescence; stronger effect = lower value. 0.85% of 310,000 active;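 active = fluorescence ratio B-score at or below minus 3 SD of library scores, with starting-brightness B-score within 2 SD, cut at about -4.2 in these data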;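 note: channel flux triggered by added potassium and thallium sulfate stimulus; B-score of peak minus minimum fluorescence over baseline after thallium stimulus; more negative B-score means stronger Kir2.1 block with less thallium influx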
KCNQ1 inh: human KCNQ1 channel inhibition | B-score at 10 µM | P51787 | 1.3% of 310,000 active | CHO-K1 KCNQ1, FluxOR thallium flux fluorescence; stronger effect = higher value;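 active = compounds whose thallium flux B-score, printed positive for inhibition, exceeds three library SD while starting fluorescence stays within three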;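 note: channel opened by potassium depolarization with thallium stimulus after 20 min compound exposure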
KCNQ1 act: human KCNQ1 channel potentiation or activation | P51787 | CHO-K1 KCNQ1, thallium flux FluxOR fluorescence; stronger effect = higher value | B-score at 10 µM | 0.35% of 310,000 active | AID 2648;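 active = fluorescence ratio B-score, a plate-corrected score, at least three library SD, with initial intensity B-score within 5 SD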
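Medium – assay buffer, equal DMSO in all wells · Material – CHO-K1 cell line with stable KCNQ1 potassium channel expression · Signal – kinetic FluxOR thallium fluorescence, 10-s 1-Hz baseline, 110-s post-stimulus read · Compound – single concentration per compound, DMSO matched to controls · Schedule – 37 °C overnight plating, 90-min dark dye load, 20-min compound pretreatment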
KCNK9 block conf: human KCNK9 inhibitor confirmation; shares compounds with KCNK9 block; AID 492992; inhibition, % at 10 µM; 43% of 4,900 active; HEK293 KCNK9 cells, FluxOR thallium flux fluorescence;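 active = thallium signal inhibited by more than 5 SD of the compound-free buffer control wells, on both duplicate plates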;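 note: 0% = assay buffer control wells without compound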
Kir21 sel: tests whether KCNK9 modulators also affect mouse Kir2.1; inhibition, % at 10 µM; Kir2.1 cells, FluxOR thallium flux fluorescence; AID 492993; shares compounds with KCNK9 block; 4% of 4,900 active;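 active = thallium signal drop more than 5 SD beyond the mean of the no-compound control wells, seen in both duplicate plates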;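 note: signal is fluorescence rise after thallium addition divided by baseline fluorescence; plate controls were assay buffer only for no effect and full block by chlorpromazine control for full effect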
HEK293 Tl ctr: non-induced cell nonspecific activity of KCNK9 modulators. shares compounds with KCNK9 block. non-induced KCNK9-HEK293, FluxOR thallium flux. inhibition, % at 10 µM. 40% of 4,900 active;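 active = thallium signal drop beyond 5 SD of the untreated control mean, on both duplicate plates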;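 note: plate controls were buffer only IC0 wells for no effect and SID17386958 at its maximal inhibitory level for full effect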
KCNK3 confirm: human KCNK3 channel inhibition, confirmation assay. shares compounds with KCNK3 inh. CHO-KCNK3 thallium flux, FluxOR fluorescence; 0% buffer, 100% carvedilol maximal block. ratio percent of control, % at 10 µM. 99% of 2,400 active. AID 651638;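 active = ratio percent of control, averaged over triplicates, above buffer control mean plus 5 SD, cut at about 64% in these data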;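 note: ratio is the fluorescence rise from min to max over baseline after thallium stimulus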
KCNK3 uninduced: activity in cells without induced KCNK3 expression. AID 651747. 40% of 2,400 active. non-induced KCNK3 parental cells, FluxOR thallium flux; stronger effect = lower value. thallium flux ratio (lower = more inhibition) at 10 µM. shares compounds with KCNK3 inh;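 active = thallium flux ratio, averaged over three wells, more than 5 SD below the buffer control mean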;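 note: host cells are CHO cells without KCNK3 induction; ratio is peak minus trough fluorescence over baseline then normalized to buffer controls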
Starred values were filed as active, the others as inactive; i = inactive; . = no result given. Sampled rows, rich in hits. Any-hit rate of the full collection: about 3.8%.

SMILES	KCNK9 block	hERG protect	KCNK3 inh	Kir21 inh	KCNQ1 inh	KCNQ1 act	KCNK9 block conf	Kir21 sel	HEK293 Tl ctr	KCNK3 confirm	KCNK3 uninduced
CN(C)S(=O)(=O)c1cccc(NC(=S)NC23CC4CC(CC(C4)C2)C3)c1	i	-1.2	i	-0.17	i	i	.	.	.	.	.
Cc1sc2nc(C3CC3)nc(N3CCN(C(=O)c4ccccc4F)CC3)c2c1C	-13.1*	-5.2	-11.7*	0.76	i	i	i	i	28.5%*	114.3*	0.138*
C=CCC(NCc1ccco1)c1ccc(OC)cc1OC (centres undefined)	i	-3.9	.	-1.06	i	i	.	.	.	.	.
CN(C)S(=O)(=O)c1ccc(Cl)c(NC(=O)CSc2nnnn2-c2ccc(O)cc2)c1	-12.5*	-2.0	-9.02*	-0.09	i	i	50.5%*	i	27.5%*	95.7*	i
CCC1CN(S(=O)(=O)c2cc(-c3cc(C)no3)ccc2OC)c2cc(C)ccc2O1 (centres undefined)	-10.8*	-16.9	-10.5*	-1.31	i	i	36.0%*	i	32.0%*	121.0*	0.155*
CCOC(=O)c1c(C)[nH]c(C(C)=O)c1C	i	-16.6	i	0.81	i	i	.	.	.	.	.
O=C(CCCSc1nnc(SCCCC(=O)c2ccc(F)cc2)s1)c1ccc(F)cc1	i	-17.8	-10.7*	-0.2	i	i	i	i	i	100.0*	i
Brc1ccc(CNc2cc3c(cc2Br)OCCO3)cc1	-9.13*	-3.4	i	1.68	i	i	28.5%*	i	42.0%*	103.3*	i
CCOC(=O)c1cc(C#N)c(SCC(N)=O)[nH]c1=O	i	-10.6	i	-1.2	i	i	.	.	.	.	.
CCOc1ccc(/C=C2\SC(=S)N(CCC(=O)Nc3ccccc3C(=O)O)C2=O)cc1	i	-11.1	i	0.84	i	i	.	.	.	.	.
c1ccc(-c2csc3ncnc(N4CCc5ccccc5C4)c23)cc1	-10.9*	-13.1	i	-8.52*	i	i	55.0%*	i	38.0%*	.	.
O=[N+]([O-])c1ccc(N/N=C\c2cccn2-c2ccccc2)nc1	-12*	-11.7	-9.78*	-0.42	i	i	65.0%*	i	61.5%*	.	.
c1ccc(-n2nnnc2SCCCSc2nc3ccccc3s2)cc1	-15.4*	-13.4	-9.88*	-0.21	i	i	62.5%*	i	46.0%*	103.3*	i
CCOc1ccc(C(C)(C)C)cc1S(=O)(=O)n1nc(C)cc1C	-9.59*	-2.5	-8.83*	0.57	6*	i	53.5%*	i	37.5%*	113.3*	i
CCOc1ccccc1NC(=O)c1cccc2c1C(=O)N(C1CCCCC1)C2	-9.08*	-8.8	-10.8*	2.12	i	i	37.5%*	i	33.0%*	99.7*	i
CN1C[C@@H]2[C@@H]3C(=O)N(C)C(=O)[C@@H]3[C@](Cc3ccccc3)(C1=O)N2C(=O)c1ccccc1	.	.	i	.	.	.	.	.	.	.	.
O=C(NCCN1CCOCC1)c1ccc2c(c1)N(Cc1cccc(F)c1)C(=O)c1ccccc1S2	i	-16.1	i	0.56	i	i	.	.	.	.	.
CCOc1ccc(C(=O)NCC(=O)NCC(c2cccs2)N2CCOCC2)cc1 (centres undefined)	i	-9.1	i	0.39	i	i	.	.	.	.	.
O=C(O)c1cccc(-c2nc3ccccc3[nH]2)c1	i	1.1	i	-1.55	i	i	.	.	.	.	.
COC(=O)c1ccc(N2CCN(C)CC2)c(NC(=O)c2ccc(-c3ccc(Cl)cc3)o2)c1	i	-9.6	i	-0.38	i	i	.	.	.	.	.
Cn1nc(C(=O)OCc2ccc(Br)cc2F)c2ccccc2c1=O	i	-1.9	i	0.06	i	i	.	.	.	.	.
CCCCc1cc(=O)oc2c(C)c(OCC(=O)N3C[C@H]4C[C@@H](C3)c3cccc(=O)n3C4)ccc12	i	-10.8	i	-0.76	i	i	.	.	.	.	.
CCc1cccc(CC)c1NC(=O)c1cccc(NC(=O)c2ccccc2)c1	-8.6*	-6.2	i	1.29	i	i	64.5%*	i	i	81.3*	i
CCOc1nc(C)cc(C)c1S(=O)(=O)c1cccc(C)c1	i	-10.9	.	-4.01	i	i	.	.	.	.	.
Oc1cc(CNC2CCCCC2)c(O)cc1CNC1CCCCC1	.	.	i	.	.	.	.	.	.	.	.
SMILES	KCNK9 block	hERG protect	KCNK3 inh	Kir21 inh	KCNQ1 inh	KCNQ1 act	KCNK9 block conf	Kir21 sel	HEK293 Tl ctr	KCNK3 confirm	KCNK3 uninduced
CCC(C)n1c(SCC(=O)Nc2cc(C(C)(C)C)nn2-c2ccccc2)nc2ccccc2c1=O (centres undefined)	-8.2*	-4.7	i	0.06	10*	i	40.0%*	i	37.5%*	104.7*	0.131*
Cc1cc(Br)ccc1NC(=O)CN(C)Cc1cccs1	-11.7*	-12.2	-9.02*	-1.57	i	i	43.0%*	i	28.0%*	100.3*	i
CC(C)CN(CC(C)C)C1=N/C(=C\c2ccco2)C(=O)N1c1ccccc1	-9.85*	-6.7	-9.23*	1.4	i	i	56.0%*	i	46.5%*	125.3*	i
COc1ccccc1N(CC(=O)N1CCN(c2ccc(F)cc2)CC1)S(=O)(=O)c1ccc(C)cc1	i	-12.9	i	0.86	i	i	.	.	.	.	.
CCc1c(C)sc2nc3c(C(=O)N4CCOCC4)cc(C(=O)c4cc(F)ccc4O)cn3c(=O)c12	-12.6*	-6.5	-8.84*	-2.16	i	i	i	i	23.5%*	95.7*	i
CC1(C)Oc2ccc3ccc(=O)oc3c2/C(=C/Nc2ccccc2)C1=O	-11.8*	-11.1	-10.5*	0.06	i	i	55.5%*	i	i	109.7*	i
Cc1cccc(-c2noc(CN(C(=O)/C=C/c3ccccc3Cl)C(C)C)n2)c1	i	-10.4	i	0.07	i	i	.	.	.	.	.
CCOC(=O)c1ccc(N2CCN(C(C)=O)CC2)c(NC(=O)c2cccnc2)c1	i	-6.7	i	-0.57	i	i	.	.	.	.	.
